Positions of bridges follow the written chain, without caps; N, C: chain ends. Non-standard residues stand in square brackets, D forms with d. Residues, ends and D or L forms follow the SMILES beside them. Phe(4-NO2) = N[C@@H](Cc1ccc([N+](=O)[O-])cc1)C(=O)O; Phe(4-tBu) = CC(C)(C)c1ccc(C[C@H](N)C(=O)O)cc1; Phe(4-Cl) = N[C@@H](Cc1ccc(Cl)cc1)C(=O)O; Phe(3-F) = N[C@@H](Cc1cccc(F)c1)C(=O)O; Phe(4-F) = N[C@@H](Cc1ccc(F)cc1)C(=O)O; Phe(4-Me) = Cc1ccc(C[C@H](N)C(=O)O)cc1; Phe(2-F) = N[C@@H](Cc1ccccc1F)C(=O)O; mTyr = N[C@@H](Cc1cccc(O)c1)C(=O)O; Pen = CC(C)(S)[C@H](N)C(=O)O
Key:
Mu-type opioid receptor [1] = molecular target: T1, Mu-type opioid receptor (Cavia porcellus, UniProt P97266); test: Compound was tested for the inhibition of [3H]- [D-Ala2, N-MePhe4, Gly5-ol]-enkephalin (DAMGO) binding to Opioid receptor mu 1 in guinea pig brain homogenates; format: tissue-based
T1 sequence (P97266 whole entry): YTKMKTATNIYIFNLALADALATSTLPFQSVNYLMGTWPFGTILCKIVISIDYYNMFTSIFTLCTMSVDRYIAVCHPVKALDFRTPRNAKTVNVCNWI

[2] = molecular target: T2, Kappa-type opioid receptor (Cavia porcellus, UniProt P41144); test: Compound was tested for the inhibition of [3H]- (U69,593) binding to Opioid receptor kappa 1 in guinea pig brain homogenates; format: tissue-based
T2 sequence (P41144 whole entry): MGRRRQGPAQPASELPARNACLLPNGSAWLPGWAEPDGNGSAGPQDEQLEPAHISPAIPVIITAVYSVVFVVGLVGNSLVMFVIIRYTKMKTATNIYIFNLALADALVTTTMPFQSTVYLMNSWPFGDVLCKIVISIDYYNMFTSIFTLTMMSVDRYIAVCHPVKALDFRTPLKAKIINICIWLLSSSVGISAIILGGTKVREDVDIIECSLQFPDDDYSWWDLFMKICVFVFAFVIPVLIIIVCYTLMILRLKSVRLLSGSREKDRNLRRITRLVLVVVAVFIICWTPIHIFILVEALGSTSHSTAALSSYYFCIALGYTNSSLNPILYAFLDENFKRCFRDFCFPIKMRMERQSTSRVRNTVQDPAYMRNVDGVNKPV

[3] = molecular target: Opioid receptors; mu & delta (Homo sapiens) (UniProt P41143+P35372); test: Ratio of binding affinity towards mu receptor to delta receptor.; format: protein assay
Sequence of Opioid receptors; mu & delta (Homo sapiens) (P35372 whole entry, looked up): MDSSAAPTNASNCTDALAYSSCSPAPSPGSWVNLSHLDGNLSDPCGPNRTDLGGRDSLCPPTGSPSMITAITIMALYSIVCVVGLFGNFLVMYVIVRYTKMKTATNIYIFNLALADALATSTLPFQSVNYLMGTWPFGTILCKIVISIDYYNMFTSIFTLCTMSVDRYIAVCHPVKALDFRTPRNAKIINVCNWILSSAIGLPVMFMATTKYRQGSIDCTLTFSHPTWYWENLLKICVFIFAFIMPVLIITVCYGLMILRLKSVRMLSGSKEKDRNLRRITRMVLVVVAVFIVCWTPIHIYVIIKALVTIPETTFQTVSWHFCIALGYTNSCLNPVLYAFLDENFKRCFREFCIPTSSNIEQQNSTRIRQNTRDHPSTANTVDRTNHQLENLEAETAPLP
Sequence of Opioid receptors; mu & delta (Homo sapiens) (P41143 whole entry, looked up): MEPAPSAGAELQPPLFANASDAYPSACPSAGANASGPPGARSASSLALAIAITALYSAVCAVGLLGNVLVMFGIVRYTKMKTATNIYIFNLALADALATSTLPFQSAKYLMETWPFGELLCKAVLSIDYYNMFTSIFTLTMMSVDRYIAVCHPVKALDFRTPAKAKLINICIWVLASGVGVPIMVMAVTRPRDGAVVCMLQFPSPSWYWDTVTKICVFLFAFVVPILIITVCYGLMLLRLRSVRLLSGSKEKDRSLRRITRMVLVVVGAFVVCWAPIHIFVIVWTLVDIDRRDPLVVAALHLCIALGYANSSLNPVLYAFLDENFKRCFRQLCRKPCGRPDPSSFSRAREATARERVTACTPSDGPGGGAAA

[4] = molecular target: T2, Kappa-type opioid receptor; test: Compound was tested for the inhibition of [3H]- (U69,593) binding to opioid receptor kappa in guinea pig brain homogenates; format: tissue-based
Procedure, shortened: (§1)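 Guinea pig brain membranes (washed, preincubated 37 °C 30 min to remove endogenous opioids) in 50 mM Tris pH 7.4. Test compound preincubated with membranes 15 min at 25 °C, then 0.9 nM [3H]U69,593 added and incubated 90 min at 25 °C. Nonspecific binding defined with 10 μM U69,593. Filtration, scintillation counting. 12 concentrations, triplicate. IC50 by regression; Ki from saturation-derived KD.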

[5] = molecular target: Mu-type opioid receptor (Cavia porcellus) (UniProt P97266); test: Ratio of binding affinity towards opioid receptor mu to opioid receptor delta
Sequence of Mu-type opioid receptor (Cavia porcellus) (P97266 whole entry): as the sequence (P97266 whole entry) above

Mu-type opioid receptor [6] = molecular target: T1, Mu-type opioid receptor; test: Compound was tested for the inhibition of [3H]- [D-Ala2, N-MePhe4, Gly5-ol]-enkephalin (DAMGO) binding to opioid receptor mu in guinea pig brain homogenates; format: tissue-based
Procedure, shortened: as §1, with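 “0.6” for “0.9”, “[3H]DAMGO” for “[3H]U69,593”, “75” for “90”, “5” for “10”, “DAMGO.” for “U69,593.”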

CC1(C)SSC[C@H](NC(=O)[C@@H](N)Cc2ccc(O)cc2)C(=O)N[C@@H](Cc2ccc([N+](=O)[O-])cc2)C(=O)N[C@@H]1C(=O)O (H-YC[Phe(4-NO2)][Pen]-OH; disulfide 2-4) gave a Ki (Mu-type opioid receptor [1]) of 0.137 µM, a Ki [2] greater than 10 µM and a Ratio [3] of 82.5.

For CC1(C)SSC[C@H](NC(=O)[C@@H](N)Cc2ccc(O)cc2)C(=O)N[C@@H](Cc2ccc(Cl)cc2)C(=O)N[C@@H]1C(=O)O (H-YC[Phe(4-Cl)][Pen]-OH; disulfide 2-4), the Ki [4] was 10 µM, the Ratio [5] was 334 and the Ki (Mu-type opioid receptor [6]) was 327 nM.

CC1(C)SSC[C@H](NC(=O)[C@@H](N)Cc2ccc(O)cc2)C(=O)N[C@@H](Cc2cccc(O)c2)C(=O)N[C@@H]1C(=O)O (H-YC[mTyr][Pen]-OH; disulfide 2-4) showed a Ki [4] greater than 10 µM, a Ratio [5] of 76.6 and a Ki (Mu-type opioid receptor [6]) of 712 nM. The Ki (Mu-type opioid receptor [1]) was 3.4 µM, the Ki [2] was greater than 10 µM and the Ratio [3] was 22.3.

With Cc1ccc(C[C@@H]2NC(=O)[C@@H](NC(=O)[C@@H](N)Cc3ccc(O)cc3)CSSC(C)(C)[C@@H](C(=O)O)NC2=O)cc1 (H-YC[Phe(4-Me)][Pen]-OH; disulfide 2-4) the Ki [4] was greater than 10 µM, the Ratio [5] was 325 and the Ki (Mu-type opioid receptor [6]) was 1750 nM.

For CC1(C)SSC[C@H](NC(=O)[C@@H](N)Cc2ccc(O)cc2)C(=O)N[C@@H](Cc2ccc(F)cc2)C(=O)N[C@@H]1C(=O)O (H-YC[Phe(4-F)][Pen]-OH; disulfide 2-4), the Ki (Mu-type opioid receptor [1]) was 0.161 µM, the Ki [2] was greater than 10 µM and the Ratio [3] was 146.

Work on CC1(C)SSC[C@H](NC(=O)[C@@H](N)Cc2ccc(O)cc2)C(=O)N[C@@H](Cc2ccccc2F)C(=O)N[C@@H]1C(=O)O (H-YC[Phe(2-F)][Pen]-OH; disulfide 2-4) yielded a Ki [4] greater than 10 µM, a Ratio [5] of 28.1 and a Ki (Mu-type opioid receptor [6]) of 91.9 nM.

CC(C)(C)c1ccc(C[C@@H]2NC(=O)[C@@H](NC(=O)[C@@H](N)Cc3ccc(O)cc3)CSSC(C)(C)[C@@H](C(=O)O)NC2=O)cc1 (H-YC[Phe(4-tBu)][Pen]-OH; disulfide 2-4) showed a Ki [4] greater than 10 µM, a Ratio [5] of 270 and a Ki (Mu-type opioid receptor [6]) of 10000 nM. The Ki (Mu-type opioid receptor [1]) was 10 µM, the Ki [2] was greater than 10 µM and the Ratio [3] was 15.

For CC1(C)SSC[C@H](NC(=O)[C@@H](N)Cc2ccc(O)cc2)C(=O)N[C@@H](Cc2ccc(O)cc2)C(=O)N[C@@H]1C(=O)O (H-YCY[Pen]-OH; disulfide 2-4), the Ki (Mu-type opioid receptor [1]) was 3.45 µM, the Ki [2] was greater than 10 µM and the Ratio [3] was 135.

CC1(C)SSC[C@H](NC(=O)[C@@H](N)Cc2ccc(O)cc2)C(=O)N[C@@H](Cc2cccc(F)c2)C(=O)N[C@@H]1C(=O)O (H-YC[Phe(3-F)][Pen]-OH; disulfide 2-4) was tested, and the Ki [4] was greater than 10 µM, the Ratio [5] was 19.2 and the Ki (Mu-type opioid receptor [6]) was 55.5 nM.

Reference: ChEMBL document CHEMBL1125449, “Substitution on the Phe3 aromatic ring in cyclic delta opioid receptor-selective dermorphin/deltorphin tetrapeptide analogues: electronic and lipophilic requirements for receptor affinity” (J Med Chem, 1992)
